Source: PubChem (several laboratories)
PMI activator: phosphomannose isomerase (human) activation. P34949. purified human PMI, coupled resazurin fluorescence, 20 min; stronger effect = higher value; 1 = vehicle control, 0 substrate-free wells. activation factor at 20 µM. 190,000 compounds, 0.005% hits;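 active = activation factor of 2 or more at 20 µM, relative to plate controls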
Calpain2 inh: blocks pig calpain II enzyme activity. purified calpain II, fluorogenic peptide substrate, 30 min. inhibition, % at 16 µM. 220,000 compounds, 0.37% hits;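 active = inhibition above about 50%, limit read from the data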
WT yeast gro inh: growth inhibition of WT yeast, mitochondrial fusion screen; 190,000 compounds, 2.1% hits; inhibition, % at 10 µM; mitochondrial fusion phenotypic screen, WT strain; in the data active = inhibition above about 58%; tested in S. cerevisiae
PMI act satM6P: increases human PMI activity with near-saturating mannose 6-phosphate | P34949 | coupled PMI enzyme assay, resazurin fluorescence, 20 min; stronger effect = higher value; 1 = untreated enzyme, 0 = substrate-free blank | activation factor at 20 µM | 190,000 compounds, 0.34% hits;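 active = activation factor of 2 or more at 20 µM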
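Material: human phosphomannose isomerase with PGI, G6PDH, diaphorase coupling enzymes; amount: PMI at 15 ng/mL final; also added: Mannose-6-phosphate 1.0 mM (near-saturating) plus 0.22 mM NADP+; incubation: enzyme reaction with compound 20 min at room temperature; signal: resorufin fluorescence (Ex 544/Em 590 nm) from resazurin via diaphorase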
Rad51 HR inh: Rad51 (human) homologous recombination inhibition; Q06609; 200,000 compounds, 0.085% hits; inhibition, % at 10 µM; hRad51 DNA strand exchange, fluorescence dequenching;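 active = inhibition above 40% at the single screening dose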;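 also: 0% = DMSO control wells and 100% = blanks with heterologous ssDNA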
Target sequence (Q06609 whole entry, looked up): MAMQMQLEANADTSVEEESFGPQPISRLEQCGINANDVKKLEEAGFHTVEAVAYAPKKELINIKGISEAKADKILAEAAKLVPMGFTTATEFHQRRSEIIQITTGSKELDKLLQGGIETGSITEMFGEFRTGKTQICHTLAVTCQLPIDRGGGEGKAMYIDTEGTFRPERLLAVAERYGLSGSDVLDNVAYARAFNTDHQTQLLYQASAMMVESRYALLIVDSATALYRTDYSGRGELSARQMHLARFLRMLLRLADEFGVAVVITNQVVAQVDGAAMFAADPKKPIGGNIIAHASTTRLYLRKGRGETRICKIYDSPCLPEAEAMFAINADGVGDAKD
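Material: hRad51 filaments on single-stranded DNA; Reagent: Donor/quencher-labelled 47-bp dsDNA substrate; Compound: 10 µM final, single point; Schedule: 37 °C 15-min filament assembly, 30-min compound preincubation, 15-min exchange; Technique: FRET fluorescence, excitation 485 nm, emission 520 nm; Benchmarks: control wells and blank wells on each plate.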
L major viab: reduces viability of Leishmania major promastigotes; resazurin fluorescence viability; inhibition, % at 10 µM; 200,000 compounds, 9% hits; AID 1063; in the data active = inhibition above about 50%;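 also: promastigotes grown with compound for 44 hours at 28 °C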
The depositor's hits bear a star. Sampled rows, rich in hits. Any-hit rate of the full collection: about 9.8%.

Screening Cc1ccc(CC(=O)Nc2ccccc2-c2ccccc2)cc1C returned PMI activator 1, Calpain2 inh 41, WT yeast gro inh 43, PMI act satM6P 0.9, Rad51 HR inh -3 and L major viab 70*.
`Cc1ccc(C(=O)Cn2nnc(-c3cccs3)n2)cc1` gave Calpain2 inh -21.
For Cc1ccnc(SCc2cc(=O)c(OC(=O)c3ccc(Cl)c([N+](=O)[O-])c3)co2)n1 the results were PMI activator 0.9, Calpain2 inh 28, WT yeast gro inh 17, PMI act satM6P 0.9, Rad51 HR inh -11 and L major viab 96*.
For O=C(Nc1nc(-c2ccccn2)cs1)c1ccc([N+](=O)[O-])o1 the results were Calpain2 inh 2.
Screening O=C(NCC(=O)N(CC1CCCO1)C(C(=O)NC1CCCCC1)c1cccnc1)c1cccs1 (stereo not drawn) returned PMI activator 1.1, Calpain2 inh -4, WT yeast gro inh 4, PMI act satM6P 1, Rad51 HR inh -5 and L major viab -7.
For CCCCC(CC)C(=O)Nc1ccc(Nc2ccccc2)cc1 (stereo not drawn) the results were PMI activator 0.9, Calpain2 inh 8, WT yeast gro inh 33, PMI act satM6P 0.9, Rad51 HR inh 2 and L major viab 99*.
CCOc1ccc(C(=O)C(CN2CCOCC2)c2ccccc2)cc1 (stereo not drawn) was read as PMI activator 1.1, Calpain2 inh 4, WT yeast gro inh 20, PMI act satM6P 1.1 and L major viab 99*.
`CCC(C)C(=O)Nc1nc(C)c(-c2csc(Nc3ccccc3OC)n2)s1` (stereo not drawn) gave PMI activator 0.8, Calpain2 inh -22, WT yeast gro inh 23, PMI act satM6P 0.7, Rad51 HR inh 3 and L major viab 99*.
For CCOc1ccc2oc(C(=O)NC3CC(C)(C)NC(C)(C)C3)c(C)c2c1 the results were PMI activator 1, Calpain2 inh -109, WT yeast gro inh -9, PMI act satM6P 1, Rad51 HR inh 5 and L major viab 82*.
Screening CCNC(=O)COc1cccc(C(=O)NCc2ccccc2)c1 returned PMI activator 0.9, Calpain2 inh -1, WT yeast gro inh -8, PMI act satM6P 0.9, Rad51 HR inh 2 and L major viab 51*.
`Cn1nc(C(=O)Nc2ccc(S(=O)(=O)N3CCCCC3)cc2)c2ccccc2c1=O` gave PMI activator 1, Calpain2 inh 51*, WT yeast gro inh -34, PMI act satM6P 0.7, Rad51 HR inh 0 and L major viab 26.
For C=C(C)C1Cc2c(C)nn(-c3ccccn3)c2C1 (stereo not drawn) the results were PMI activator 1.1, Calpain2 inh 17, WT yeast gro inh 66*, PMI act satM6P 1.1, Rad51 HR inh -10 and L major viab 4.
For Cc1ccc(NCCC(=O)c2cccs2)cc1C the results were PMI activator 1, Calpain2 inh 5, WT yeast gro inh 4, PMI act satM6P 0.9 and L major viab 43.
For CCc1cccc(NC(=O)Cn2c(-c3ccccc3)cc(C(C)=O)c2C)c1 the results were PMI activator 1, Calpain2 inh 6, WT yeast gro inh -9, PMI act satM6P 1, Rad51 HR inh -5 and L major viab -1.
Screening Cc1ccccc1NCCNc1ccccc1C returned PMI activator 1, Calpain2 inh 4, WT yeast gro inh 4, PMI act satM6P 1, Rad51 HR inh -2 and L major viab -1.
Screening CCOC(=O)C(C)(C)N(Cc1cccc(C)c1)S(=O)(=O)c1ccc(Cl)c([N+](=O)[O-])c1 returned PMI activator 0.9, Calpain2 inh 23, WT yeast gro inh 17, PMI act satM6P 0.9, Rad51 HR inh 0 and L major viab 86*.
Screening C#CCn1cc(/C=N/Nc2nc3ccccc3[nH]2)c2ccccc21 returned PMI activator 0.8, Calpain2 inh -14, WT yeast gro inh 30, PMI act satM6P 0.9 and L major viab 101*.
